For data set [1], the species on record is Rattus norvegicus. The data set can be described thus: Displacement of [3H]BTX-B from VGSC site 2 in rat forebrain membranes at 40 uM incubated at 37 degC for 60 mins. Type of data set: cell membranes. To be noted: Brain, Membrane. On the technique in general: In a radioligand displacement assay an active substance lowers the binding of a labelled ligand.

Data set [2] deals with Sodium channel protein type 2 subunit alpha (Homo sapiens) (UniProt Q99250). The data set can be described thus: Inhibition of human NaV1.2 expressed in HEK293 cells at 10 uM using sodium currents elicited through depolarizing step from holding potential of -100 mV to +10 mV for 25 ms at 15 s intervals by whole cell patch clamp method. Type of data set: cell-based. The essentials:
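HEK293 cells stably expressing hNav1.2 were studied by whole-cell patch clamp at 20–22 °C with at least 75% series resistance compensation. Compound came from a 100 mM DMSO stock diluted in perfusion solution (final DMSO at most 0.1%). It was applied after a 3 min control period until current reached steady state. Result expressed as mean percent block ± SEM.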

Data set [3] concerns Rattus norvegicus. Description: Antinociceptive effect in Sprague-Dawley rat model of sciatic nerve constriction-induced neuropathic pain model assessed as reduction in threshold to von Frey filaments applied to affected hind paw at 50 mg/kg, sc measured 2 hrs post dose. Type of data set: functional, organism-based. More on the design: dose 50 mg/kg. An outline of the steps: (§1)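 Adult female Sprague-Dawley rats (150 g at start) with unilateral sciatic nerve ligation; only animals with significant allodynia were used. Drug dissolved in DMSO and diluted in PEG400 to a 200 mg/ml stock, then diluted in PEG400/PBS and given subcutaneously. Von Frey withdrawal threshold measured by the up-and-down method 2 h post-dose. n = 5 per group, vehicle controls; one-way ANOVA with Tukey post hoc tests.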

Data set [4] has as its system Rattus norvegicus. The data set can be described thus: Antinociceptive effect in Sprague-Dawley rat model of sciatic nerve constriction-induced neuropathic pain model assessed as reduction in threshold to von Frey filaments applied to affected hind paw at 100 mg/kg, sc measured 2 hrs post dose. More on the design: dose 100 mg/kg. In kind it is functional, organism-based. An outline of the steps:
as §1

A short description of data set [5]: Drug localization in Sprague-Dawley rat dorsal root ganglions at 100 uM using dansylated compound by two photon confocal microscopy. In kind it is ADME, tissue-based, Dorsal root ganglion.
Data set [6] relates to Rattus norvegicus. Description: Anticonvulsant effect in Sprague-Dawley rat epileptic model assessed as increase in seizure thresholds at 50 mg/kg, po dosed before seizure induction by maximal electroshock test. On the set-up: dose 50 mg/kg. Type of data set: functional, organism-based.
Data set [7] concerns Rattus norvegicus. Description: Anticonvulsant effect in Sprague-Dawley rat epileptic model assessed as increase in seizure thresholds at 50 mg/kg, po dosed before seizure induction by subcutaneous metrazol seizure threshold test. In kind it is functional, organism-based. More on the design: dose 50 mg/kg. The essentials:
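Rats pretreated orally with 50 mg/kg of test compound, then seizures induced by subcutaneous Metrazol (scMET) injection; testing done through the NINDS anticonvulsant screening program.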

The test system of data set [8] is Rattus norvegicus. The data set can be described thus: Antinociceptive effect in Sprague-Dawley rat model of sciatic nerve constriction-induced neuropathic pain model assessed as […] to von Frey filaments applied to affected hind paw at 30 mg/kg, sc measured 2 hrs post dose. Type of data set: functional, organism-based. More on the design: dose 30 mg/kg.

For 33 compounds, inhibition, Activity and Drug uptake results are on record in ChEMBL document CHEMBL2069248, “Synthesis and biological evaluation of a fluorescent analog of phenytoin as a potential inhibitor of neuropathic pain and imaging agent” (Bioorg Med Chem, 2012).

SMILES strings stand for the structures. Calls of active or inactive are those of the source.

Sequence of Sodium channel protein type 2 subunit alpha (Homo sapiens) (Q99250 whole entry, looked up, the tested form may be a part): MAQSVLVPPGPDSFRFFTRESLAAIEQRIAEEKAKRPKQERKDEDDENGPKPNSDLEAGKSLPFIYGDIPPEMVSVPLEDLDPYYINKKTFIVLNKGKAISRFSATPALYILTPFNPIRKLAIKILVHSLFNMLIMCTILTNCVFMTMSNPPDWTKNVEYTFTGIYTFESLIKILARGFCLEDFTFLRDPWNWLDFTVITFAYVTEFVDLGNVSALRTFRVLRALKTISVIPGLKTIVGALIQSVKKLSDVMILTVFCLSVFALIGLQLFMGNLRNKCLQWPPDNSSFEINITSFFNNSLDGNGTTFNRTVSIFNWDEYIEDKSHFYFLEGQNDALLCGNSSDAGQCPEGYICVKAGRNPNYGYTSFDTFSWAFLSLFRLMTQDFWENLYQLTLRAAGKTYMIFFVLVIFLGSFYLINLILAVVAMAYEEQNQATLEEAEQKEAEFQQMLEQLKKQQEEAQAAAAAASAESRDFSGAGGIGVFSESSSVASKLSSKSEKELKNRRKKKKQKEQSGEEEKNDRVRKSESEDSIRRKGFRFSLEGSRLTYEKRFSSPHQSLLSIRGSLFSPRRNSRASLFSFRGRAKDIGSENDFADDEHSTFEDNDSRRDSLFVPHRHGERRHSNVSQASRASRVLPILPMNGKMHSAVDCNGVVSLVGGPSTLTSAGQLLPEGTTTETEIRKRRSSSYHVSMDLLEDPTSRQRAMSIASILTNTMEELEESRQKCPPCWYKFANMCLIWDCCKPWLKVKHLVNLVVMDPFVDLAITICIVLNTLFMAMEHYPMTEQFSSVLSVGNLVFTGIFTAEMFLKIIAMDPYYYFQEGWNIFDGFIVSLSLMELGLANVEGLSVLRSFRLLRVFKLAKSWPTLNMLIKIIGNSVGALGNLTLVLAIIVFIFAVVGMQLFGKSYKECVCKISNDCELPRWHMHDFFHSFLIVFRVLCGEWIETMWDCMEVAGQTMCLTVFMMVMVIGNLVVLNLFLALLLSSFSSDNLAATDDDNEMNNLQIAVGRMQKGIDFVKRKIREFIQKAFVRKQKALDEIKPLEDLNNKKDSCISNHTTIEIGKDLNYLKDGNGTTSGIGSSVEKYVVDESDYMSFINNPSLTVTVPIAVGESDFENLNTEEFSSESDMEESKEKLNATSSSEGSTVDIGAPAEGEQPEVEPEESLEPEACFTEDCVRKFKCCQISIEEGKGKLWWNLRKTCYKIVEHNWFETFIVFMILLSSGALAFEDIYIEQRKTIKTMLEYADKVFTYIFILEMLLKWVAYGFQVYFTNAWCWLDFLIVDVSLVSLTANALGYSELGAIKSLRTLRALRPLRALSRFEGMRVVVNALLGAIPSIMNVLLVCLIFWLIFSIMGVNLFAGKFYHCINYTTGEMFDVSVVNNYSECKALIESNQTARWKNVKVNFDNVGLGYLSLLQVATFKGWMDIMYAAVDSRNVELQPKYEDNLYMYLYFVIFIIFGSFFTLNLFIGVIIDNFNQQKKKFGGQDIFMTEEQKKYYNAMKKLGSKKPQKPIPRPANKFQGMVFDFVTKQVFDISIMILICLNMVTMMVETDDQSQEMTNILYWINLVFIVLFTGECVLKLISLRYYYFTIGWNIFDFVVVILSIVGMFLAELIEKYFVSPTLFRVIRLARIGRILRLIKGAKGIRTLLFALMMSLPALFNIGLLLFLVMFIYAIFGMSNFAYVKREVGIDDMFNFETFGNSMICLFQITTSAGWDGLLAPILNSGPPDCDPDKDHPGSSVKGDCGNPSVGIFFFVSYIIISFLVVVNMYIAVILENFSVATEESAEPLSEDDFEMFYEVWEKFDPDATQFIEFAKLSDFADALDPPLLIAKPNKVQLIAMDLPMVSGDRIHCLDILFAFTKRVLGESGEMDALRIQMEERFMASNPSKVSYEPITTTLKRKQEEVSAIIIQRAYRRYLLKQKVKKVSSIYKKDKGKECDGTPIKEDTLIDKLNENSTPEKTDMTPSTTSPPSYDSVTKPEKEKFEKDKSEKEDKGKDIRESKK

In data set [1], `CC(C)=CCC/C(C)=C/CC(O)(C(N)=O)c1cccc(Cl)c1` (centres undefined) gave an inhibition of 84%.
In the case of `C=CCCCCCC(O)(C(N)=O)c1cccc(Cl)c1` (centres undefined), in data set [1], the inhibition came to 86%.
Take `C=CCCCCCC1(c2cccc(Cl)c2)NC(=O)NC1=O` (centres undefined): in data set [1], the inhibition was 79%.
Same read-out and setting: the result for `O=C1NC(=O)C(CCCCCC2CC2)(c2cccc(Cl)c2)N1` (centres undefined) reads 87%.
The compound `NC(=O)C(O)(CCCCOCc1ccccc1)c1cccc(Cl)c1` (centres undefined) yielded an inhibition in data set [1] of 52%.
On the same count and under the same terms, with `CCCCCCCC(O)(c1cccc(Cl)c1)c1cc(F)cc(OC)c1` (centres undefined) the figure was 56%.
The same measure, in the same setting: with `C#CCN1C(=O)NC(CCCCCCC)(c2cccc(Cl)c2)C1=O` (centres undefined) the figure was 57%.
As to `CCCCCCCC1(c2cccc(Cl)c2)NC(=O)NC1=O` (centres undefined), the inhibition in data set [1] was determined as 70%; in data set [2], 31%. Also, the outcome in data set [3] and in data set [4] was Active.
As for `CCCCCCCC1(c2cccc(Cl)c2)NC(=O)N(Cc2ccccc2)C1=O` (centres undefined), in data set [1], the inhibition came to 72%.
The same measure, in the same setting: the result for `CCCCCCCC1(c2cccc(Cl)c2)OC(C)(C)OC1=O` (centres undefined) reads 27%; that for `CCCCCCCC1(c2cccc(Cl)c2)NC(=S)NC1=O` (centres undefined), 67%; that for `CCCCCCCC(O)(c1cccc(Cl)c1)c1ccc(F)c(F)c1` (centres undefined), 42%.
Regarding `CCCCCCCC1(c2cccc(Cl)c2)NC(=O)N(CC2CC2)C1=O` (centres undefined), the inhibition in data set [1] is 78%.
Still for that read-out and setting: with `O=C1NC(=O)C(CCCOCc2ccccc2)(c2cccc(Cl)c2)N1` (centres undefined) the figure was 71%.
Regarding `CN(C)c1cccc2c(S(=O)(=O)NCCCCCC3(c4cccc(Cl)c4)NC(=O)NC3=O)cccc12` (centres undefined), the Drug uptake result in data set [5] was “Active”. Also, the inhibition in data set [1] turned out to be 86%; in data set [2] it was 59%. The outcome in data set [3] and in data set [4] was Active. Also, the result in data set [6] and in data set [7] was inactive.
Compound `CCCCCCCC(O)(c1cccc(Cl)c1)c1cc(C(F)(F)F)cc(C(F)(F)F)c1` (centres undefined) yielded an inhibition in data set [1] of 8%.
For the compound `C#CC(O)(CCCCCCC)c1cccc(Cl)c1` (centres undefined), in data set [1], the inhibition was found to be 78%.
Same read-out and setting: the result for `CCCCCCCC(O)(c1cccc(Cl)c1)c1ccccn1` (centres undefined) reads 28%.
Compound `CC(C)=CCCC(C)CCC(O)(C(N)=O)c1cccc(Cl)c1` (centres undefined) showed an inhibition in data set [1] of 40%.
In data set [1], `C#C/C(=C\CCCCCC)c1cccc(Cl)c1` gave an inhibition of 32%.
For the compound `NCC1(CC(=O)O)CCCCC1`, the outcome in data set [8] was Active.
Regarding `CCCCCCCC(O)(C(N)=O)c1cccc(Cl)c1` (centres undefined), the inhibition in data set [1] came to 48%.
`CCCCCCCC1(c2cccc(Cl)c2)NC(=O)N(Cc2cccc(F)c2)C1=O` (centres undefined) showed an inhibition in data set [1] of 71%.
Still for that read-out and setting: with `CCCCCCCC(O)(c1cccc(Cl)c1)c1ccc(C)cn1` (centres undefined) the figure was 41%; with `C=CCCCCCC1(c2cccc(Cl)c2)NC(=O)N(CC=C)C1=O` (centres undefined), 72%.
As for `CCCCCCCC(O)(c1cc(F)cc(F)c1)c1cccc(Cl)c1` (centres undefined), the inhibition in data set [1] came out at 35%.
For `O=C1NC(=O)C(c2ccccc2)(c2ccccc2)N1` [PHENYTOIN], the inhibition in data set [1] stood at 28%. Besides, the result in data set [6] and in data set [7] was Active.
Consider `CCCCCCCC1(c2cccc(Cl)c2)NC(SC)=NC1=O` (centres undefined), for which, in data set [1], the inhibition came to 51%.
The compound `CCCCCCCC1(c2cccc(Cl)c2)NC(=O)N(CCc2ccccc2)C1=O` (centres undefined) showed an inhibition in data set [1] of 17%.
Regarding `C=CCN1C(=O)NC(CCCCCCC)(c2cccc(Cl)c2)C1=O` (centres undefined), the inhibition in data set [1] was 83%.
Still for that read-out and setting: with `O=C1NC(=O)C(CCCCCC2CO2)(c2cccc(Cl)c2)N1` (centres undefined) the figure was 28%.
Take `CCCCCCCC1(c2cccc(Cl)c2)C(=O)N=C(SC)N1C` (centres undefined): in data set [1], the inhibition is 18%.
On the same count and under the same terms, the result for `CCCCCCCC(O)(c1cccc(Cl)c1)c1cccc(OC)c1` (centres undefined) reads 51%.

The term inhibition denotes the change of the read-out against control, counted positive when it falls. Read a high inhibition as a response far below the control.
